Results taken from ChEMBL document CHEMBL4033712, “Synthesis and biological evaluation of new C-12(α/β)-(N-) sulfamoyl-phenylamino-14-deoxy-andrographolide derivatives as potent anti-cancer agents” (Bioorg Med Chem Lett, 2017).

Assays:
Type in all cases: functional
SNB-75 = test: Growth inhibition of human SNB75 cells incubated for 48 hrs by sulforhodamine B assay; conditions: SNB-75, 48 h; for CC50: read-out: LC50 (the source's name)
Outline: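 NCI 60 human tumour cell line panel, five-dose study at 0.01, 0.1, 1, 10 and 100 µM, 48 h incubation. Sulforhodamine B protein-binding dye end point. GI50 (50% decrease in net cell growth), TGI (total growth inhibition) and LC50 (net 50% loss of initial cells) read from log concentration versus % growth inhibition curves.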

LOX IMVI [1] = test: Growth inhibition of human LOXIMVI cells incubated for 48 hrs by sulforhodamine B assay; conditions: for CC50: read-out: LC50 (the source's name)
Outline: (§1)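 NCI-60 five-dose screen at 0.01, 0.1, 1, 10 and 100 µM, 48 h incubation, sulforhodamine B end point. GI50 (50% decrease in net growth), TGI (total growth inhibition) and LC50 (net 50% loss of initial cells) taken from log concentration versus % growth inhibition curves.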

OVCAR-8 = test: Growth inhibition of human OVCAR8 cells incubated for 48 hrs by sulforhodamine B assay; conditions: OVCAR-8, 48 h; for CC50: read-out: LC50 (the source's name); outline: as §1
K562 = test: Anticancer activity against human K562 cells assessed as cell growth at 10 uM after 48 hrs by sulforhodamine B assay relative to control; conditions: K562, 48 h, read-out: Activity
Outline: (§2)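 Single-dose NCI-60 panel screen: compound added at 10 µM and the culture incubated 48 h. The end point was read by protein staining with sulforhodamine B. The value is percent growth of treated cells relative to untreated control cells, reported as a mean graph across the panel.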

RPMI-8226 = test: Anticancer activity against human RPMI8226 cells assessed as cell growth at 10 uM after 48 hrs by sulforhodamine B assay relative to control; conditions: RPMI-8226, 48 h, read-out: Activity; outline: as §2
HOP-62 = test: Anticancer activity against human HOP62 cells assessed as cell growth at 10 uM after 48 hrs by sulforhodamine B assay relative to control; conditions: HOP-62, 48 h, read-out: Activity; outline: as §2
NCI-H226 = test: Anticancer activity against human NCI-H226 cells assessed as cell growth at 10 uM after 48 hrs by sulforhodamine B assay relative to control; conditions: NCI-H226, 48 h, read-out: Activity; outline: as §2
NCI-H23 = test: Anticancer activity against human NCI-H23 cells assessed as cell growth at 10 uM after 48 hrs by sulforhodamine B assay relative to control; conditions: NCI-H23, 48 h, read-out: Activity; outline: as §2
NCI-H322M = test: Anticancer activity against human NCI-H322M cells assessed as cell growth at 10 uM after 48 hrs by sulforhodamine B assay relative to control; conditions: read-out: Activity; outline: as §2
NCI-H460 = test: Anticancer activity against human NCI-H460 cells assessed as cell growth at 10 uM after 48 hrs by sulforhodamine B assay relative to control; conditions: NCI-H460, 48 h, read-out: Activity; outline: as §2
COLO 205 = test: Anticancer activity against human COLO205 cells assessed as cell growth at 10 uM after 48 hrs by sulforhodamine B assay relative to control; conditions: COLO 205, 48 h, read-out: Activity; outline: as §2
HCC 2998 = test: Anticancer activity against human HCC2998 cells assessed as cell growth at 10 uM after 48 hrs by sulforhodamine B assay relative to control; conditions: HCC 2998, 48 h, read-out: Activity; outline: as §2
HCT-15 = test: Anticancer activity against human HCT15 cells assessed as cell growth at 10 uM after 48 hrs by sulforhodamine B assay relative to control; conditions: HCT-15, 48 h, read-out: Activity; outline: as §2
KM12 = test: Anticancer activity against human KM12 cells assessed as cell growth at 10 uM after 48 hrs by sulforhodamine B assay relative to control; conditions: KM12, 48 h, read-out: Activity; outline: as §2
SW-620 = test: Anticancer activity against human SW620 cells assessed as cell growth at 10 uM after 48 hrs by sulforhodamine B assay relative to control; conditions: SW-620, 48 h, read-out: Activity
Outline: (§3)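 NCI-60 single-dose screen: compound added at 10 µM, cultures incubated 48 h. End point by sulforhodamine B protein-binding dye. Value reported as percent growth of treated cells relative to untreated control cells.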

SF-295 = test: Anticancer activity against human SF295 cells assessed as cell growth at 10 uM after 48 hrs by sulforhodamine B assay relative to control; conditions: SF-295, 48 h, read-out: Activity; outline: as §2
LOX IMVI [2] = test: Anticancer activity against human LOXIMVI cells assessed as cell growth at 10 uM after 48 hrs by sulforhodamine B assay relative to control; conditions: read-out: Activity; outline: as §2
MDA-MB-435 = test: Anticancer activity against human MDA-MB-435 cells assessed as cell growth at 10 uM after 48 hrs by sulforhodamine B assay relative to control; conditions: MDA-MB-435, 48 h, read-out: Activity; outline: as §2
SK-MEL-28 = test: Anticancer activity against human SK-MEL-28 cells assessed as cell growth at 10 uM after 48 hrs by sulforhodamine B assay relative to control; conditions: SK-MEL-28, 48 h, read-out: Activity; outline: as §2
UACC-257 = test: Anticancer activity against human UACC257 cells assessed as cell growth at 10 uM after 48 hrs by sulforhodamine B assay relative to control; conditions: UACC-257, 48 h, read-out: Activity; outline: as §3
OVCAR-4 = test: Anticancer activity against human OVCAR4 cells assessed as cell growth at 10 uM after 48 hrs by sulforhodamine B assay relative to control; conditions: OVCAR-4, 48 h, read-out: Activity; outline: as §2
NCI/ADR-RES = test: Anticancer activity against human NCI/ADR-RES cells assessed as cell growth at 10 uM after 48 hrs by sulforhodamine B assay relative to control; conditions: read-out: Activity; outline: as §2
SK-OV-3 = test: Anticancer activity against human SKOV3 cells assessed as cell growth at 10 uM after 48 hrs by sulforhodamine B assay relative to control; conditions: SK-OV-3, 48 h, read-out: Activity; outline: as §2
786-0 = test: Anticancer activity against human 786-0 cells assessed as cell growth at 10 uM after 48 hrs by sulforhodamine B assay relative to control; conditions: 786-0, 48 h, read-out: Activity; outline: as §2
CAKI-1 = test: Anticancer activity against human Caki1 cells assessed as cell growth at 10 uM after 48 hrs by sulforhodamine B assay relative to control; conditions: CAKI-1, 48 h, read-out: Activity; outline: as §2
SN12C = test: Anticancer activity against human SN12C cells assessed as cell growth at 10 uM after 48 hrs by sulforhodamine B assay relative to control; conditions: read-out: Activity; outline: as §2
MCF7 = test: Anticancer activity against human MCF7 cells assessed as cell growth at 10 uM after 48 hrs by sulforhodamine B assay relative to control; conditions: MCF7, 48 h, read-out: Activity; outline: as §2
T47D = test: Anticancer activity against human T47D cells assessed as cell growth at 10 uM after 48 hrs by sulforhodamine B assay relative to control; conditions: read-out: Activity; outline: as §3
MDA-MB-468 = test: Anticancer activity against human MDA-MB-468 cells assessed as cell growth at 10 uM after 48 hrs by sulforhodamine B assay relative to control; conditions: MDA-MB-468, 48 h, read-out: Activity; outline: as §2

| SMILES | GI50 (SNB-75) | TGI (SNB-75) | CC50 (SNB-75) | GI50 (LOX IMVI [1]) | TGI (LOX IMVI [1]) | CC50 (LOX IMVI [1]) | GI50 (OVCAR-8) | TGI (OVCAR-8) | CC50 (OVCAR-8) | growth at 10 µM (K562) | growth at 10 µM (RPMI-8226) | growth at 10 µM (HOP-62) | growth at 10 µM (NCI-H226) | growth at 10 µM (NCI-H23) | growth at 10 µM (NCI-H322M) | growth at 10 µM (NCI-H460) | growth at 10 µM (COLO 205) | growth at 10 µM (HCC 2998) | growth at 10 µM (HCT-15) | growth at 10 µM (KM12) | other results |
| --- | --- | --- | --- | --- | --- | --- | --- | --- | --- | --- | --- | --- | --- | --- | --- | --- | --- | --- | --- | --- | --- |
| C=C1CC[C@@H]2[C@](C)(COC(C)=O)[C@H](OC(C)=O)CC[C@@]2(C)[C@H]1CC(Nc1ccc(S(=O)(=O)Nc2ncccn2)cc1)C1=CCOC1=O (stereo not given in full) | 1.27 µM | 3.23 µM | 8.2 µM | 0.89 µM | 2.21 µM | 5.06 µM | 1.48 µM | 3.55 µM | 8.53 µM | 4.6% | -12.7% | 126% | -16.6% | 29.6% | 50.9% | 18.1% | -12.1% | 32% | -51.4% | -13.2% | growth at 10 µM (SW-620): -70%; growth at 10 µM (SF-295): 68%; growth at 10 µM (LOX IMVI [2]): -79.8%; growth at 10 µM (MDA-MB-435): -14.8%; growth at 10 µM (SK-MEL-28): -17.7%; growth at 10 µM (UACC-257): 16.6%; growth at 10 µM (OVCAR-4): 42.7%; growth at 10 µM (NCI/ADR-RES): 16.1%; growth at 10 µM (SK-OV-3): 84.7%; growth at 10 µM (786-0): -10.1%; growth at 10 µM (CAKI-1): 50.2%; growth at 10 µM (SN12C): 7.64%; growth at 10 µM (MCF7): -19.6%; growth at 10 µM (T47D): 42.3%; growth at 10 µM (MDA-MB-468): -54% |
| C=C1CC[C@@H]2[C@](C)(COC(C)=O)[C@H](OC(C)=O)CC[C@@]2(C)[C@H]1CC(Nc1ccc(S(=O)(=O)Nc2nccc(C)n2)cc1)C1=CCOC1=O (stereo not given in full) | 2.69 µM | 14.9 µM | 38.6 µM | 1.53 µM | 3.24 µM | 6.89 µM | 2.61 µM | 8.56 µM | 47.6 µM | 3.62% | -5.56% | 156% | -12.1% | 48.4% | 64.8% | 46.9% | 9.64% | 68.2% | -42% | 13.2% | growth at 10 µM (SW-620): -49.6%; growth at 10 µM (SF-295): 78.7%; growth at 10 µM (LOX IMVI [2]): -72.9%; growth at 10 µM (MDA-MB-435): 0.23%; growth at 10 µM (SK-MEL-28): -7.05%; growth at 10 µM (UACC-257): 48.5%; growth at 10 µM (OVCAR-4): 32.3%; growth at 10 µM (NCI/ADR-RES): 20.9%; growth at 10 µM (SK-OV-3): 101%; growth at 10 µM (786-0): 32.5%; growth at 10 µM (CAKI-1): 61.4%; growth at 10 µM (SN12C): 25.1%; growth at 10 µM (MCF7): 0.14%; growth at 10 µM (T47D): 69.1%; growth at 10 µM (MDA-MB-468): -45.8% |
